Among the data in ChEMBL document CHEMBL1137500, “Inhibitors of type III secretion in Yersinia: design, synthesis and multivariate QSAR of 2-arylsulfonylamino-benzanilides” (Bioorg Med Chem, 2007) are inhibition and Activity values, retold here.

Calls of active or inactive are those of the source. No cut-off for these calls is given here.

Experiment [1] concerns Yersinia pseudotuberculosis. Briefly: Effect on T3S in Yersinia pseudotuberculosis 3 pIB29 assessed as inhibition of light emission at 50 uM by luciferase reporter gene assay. In outline:
(§1)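 Strain YPIII-pIB29 (yopE-luxAB transcriptional fusion, lacking YopH), grown overnight at ambient temperature in BHI with 5 mM EGTA and 20 mM MgCl2 to deplete calcium, then adjusted to OD600 0.15-0.25. Compounds in DMSO (≤1% final) at 100, 50, 20 or 10 µM final, in triplicate. Plates shaken 1 h at ambient temperature, then 2 h at 37 °C. Decanal added within 30 min and luminescence read at once. Result is % inhibition of light versus control.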

For experiment [2], the system named is Yersinia pseudotuberculosis. Briefly: Effect on T3S in Yersinia pseudotuberculosis 3 pIB29 assessed as inhibition of light emission at 20 uM by luciferase reporter gene assay. The method in brief:
as §1

Experiment [3] relates to Yersinia pseudotuberculosis. Description: Effect on T3S in Yersinia pseudotuberculosis 3 pIB29 assessed as inhibition of light emission at 10 uM by luciferase reporter gene assay. The method in brief:
as §1

In experiment [4] the test system is Yersinia pseudotuberculosis. Description: Growth inhibition of Yersinia pseudotuberculosis. In kind it is functional, organism-based. In outline: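 Wild-type YPIII-pIB102 diluted to OD600 0.05-0.1 in BHI with 2.5 mM CaCl2. Grown at 37 °C with shaking, with compound at 10, 20, 50 or 100 µM. Absorbance read at 600 nm periodically, or at 595 nm hourly, over six hours and compared with the control growth curve.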

In experiment [5] the test system is Yersinia pseudotuberculosis. Description: Effect on T3S in Yersinia pseudotuberculosis 3 pIB29 assessed as inhibition of light emission at 100 uM by luciferase reporter gene assay. In outline: as §1

For the compound `CC(=O)c1ccc(S(=O)(=O)Nc2cc(Cl)ccc2C(=O)Nc2ccc(F)c(Cl)c2)cc1`, the inhibition in experiment [1] amounted to 70%; in experiment [2], 33%; in experiment [3] it was 11%; in experiment [5], 72%. The outcome in experiment [4] was inactive.

`O=C(Nc1ccc(F)cc1)c1ccc(Cl)cc1NS(=O)(=O)c1ccc(Cl)c(Cl)c1`: the outcome in experiment [4] was inactive.

On to `Cc1ccc(S(=O)(=O)Nc2cc(F)c(F)cc2C(=O)Nc2ccc(Cl)c(Cl)c2)cc1`, for which the inhibition in experiment [1] was found to be 1%; in experiment [2], 9%; in experiment [3], 57%; in experiment [5], 2%. Further, the result in experiment [4] was inactive.

For `O=C(Nc1ccc(F)c(Cl)c1)c1cc(Cl)ccc1NS(=O)(=O)c1ccc(Cl)c(Cl)c1`, the outcome in experiment [4] was inactive.

Take `O=C(Nc1ccccc1)c1cc(Cl)ccc1NS(=O)(=O)c1cccc2nsnc12`: the inhibition in experiment [1] is 9%; in experiment [2] it was 1%; in experiment [3], -2%; in experiment [5] it was 20%. Also, the result in experiment [4] was inactive.

For `O=C(Nc1ccc(F)c(F)c1)c1ccc(Cl)cc1NS(=O)(=O)c1cccc2nsnc12`, the inhibition was 50% in experiment [1], 17% in experiment [2], 9% in experiment [3] and 63% in experiment [5]. In experiment [4], the result was inactive.

For `O=C(Nc1ccc(Cl)cc1)c1ccccc1NS(=O)(=O)c1cccc2nsnc12`, the inhibition in experiment [1] is 12%; in experiment [2], 5%; in experiment [3], -1%; in experiment [5], 18%. Further, in experiment [4], the outcome was inactive.

Turning to `O=C(Nc1ccc(Cl)c(Cl)c1)c1ccccc1NS(=O)(=O)c1cccc2nsnc12`, the inhibition is 11% in experiment [1], 10% in experiment [2], 5% in experiment [3] and 13% in experiment [5]. Moreover, the result in experiment [4] was inactive.

As to `CN(C)c1ccc(NC(=O)c2cc(Cl)ccc2NS(=O)(=O)c2cccc([N+](=O)[O-])c2)cc1`, the inhibition in experiment [1] turned out to be 8%; in experiment [2], 4%; in experiment [3], 3%; in experiment [5], 7%. Further, the result in experiment [4] was inactive.

As for `COc1ccc(NC(=O)c2ccc(Cl)cc2NS(=O)(=O)c2cccc(F)c2)cc1`, the inhibition stood at 32% in experiment [1], 9% in experiment [2], 5% in experiment [3] and 51% in experiment [5]. Also, the result in experiment [4] was inactive.

As to `CN(C)c1ccc(NC(=O)c2cc(Cl)ccc2NS(=O)(=O)c2ccccc2)cc1`, the inhibition in experiment [1] came out at 2%; in experiment [2], 1%; in experiment [3], 0%; in experiment [5], 1%. In experiment [4], the outcome was inactive.

Turning to `O=C(Nc1cccc(Cl)c1)c1cc(Cl)ccc1NS(=O)(=O)c1cccc2nsnc12`, the inhibition in experiment [1] came out at 47%; in experiment [2] it was 13%; in experiment [3], 3%; in experiment [5] it was 55%. The outcome in experiment [4] was inactive.

In the case of `O=C(Nc1ccc(Cl)c(Cl)c1)c1cc(F)c(F)cc1NS(=O)(=O)c1cccc2nsnc12`, the inhibition in experiment [1] was 66%; in experiment [2], 39%; in experiment [3], 9%; in experiment [5] it was 80%. Further, in experiment [4], the result was inactive.

Take `O=C(Nc1ccc(Cl)c(Cl)c1)c1ccc(Cl)cc1NS(=O)(=O)c1cccc2nsnc12`: the inhibition in experiment [1] worked out at 71%; in experiment [2], 61%; in experiment [3] it was 35%; in experiment [5], 68%. Also, the outcome in experiment [4] was inactive.

With `O=C(Nc1ccc(F)cc1)c1cc(Cl)ccc1NS(=O)(=O)c1cc(Cl)cc(Cl)c1O`, the inhibition was 79% in experiment [1], 43% in experiment [2], 13% in experiment [3] and 88% in experiment [5]. Also, the result in experiment [4] was inactive.
